According to ChEMBL document CHEMBL2440012, “Design, synthesis and anticonvulsant properties of new N-Mannich bases derived from 3-phenylpyrrolidine-2,5-diones” (Bioorg Med Chem, 2013):
The source made the active and inactive calls. The rule behind the calls is not given here.

What was measured:
Rattus norvegicus [1] = test: Anticonvulsant activity in albino rat assessed as protection against pilocarpine-induced status epilepticus at 100 mg/kg, ip measured 0.5 hrs post first stage 3 seizure; format: functional, organism-based; parameters: dose 100 mg/kg
Method in brief: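 Male Sprague-Dawley rats (150–180 g) dosed ip, followed by challenge dose of pilocarpine; compound given relative to first stage III seizure (time zero or 0.5 h); outcome scored as protection or no protection, plus body-weight change 24 h after first stage III seizure.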

Mus musculus [2] = test: Neurotoxicity in ip dosed albino CF1 mouse assessed as time to peak effect by rotorod test; format: toxicity, organism-based; conditions: in vivo
Mus musculus [3] = test: Anticonvulsant activity against […] psychomotor seizure in ip dosed albino CF1 mouse by minimal clonic seizure test; format: functional
Mus musculus [4] = test: Anticonvulsant activity against 6 Hz psychomotor seizure in ip dosed albino CF1 mouse by minimal clonic seizure test; format: functional
Mus musculus [5] = test: Anticonvulsant activity against […] psychomotor seizure in ip dosed albino CF1 mouse assessed as time to peak effect by minimal clonic seizure test; format: functional
Mus musculus [6] = test: Anticonvulsant activity against 6 Hz psychomotor seizure in ip dosed albino CF1 mouse assessed as time to peak effect by minimal clonic seizure test; format: functional
Mus musculus [7] = test: Anticonvulsant activity in albino CF1 mouse assessed as assessed as protection against 6 Hz psychomotor seizure at 50 mg/kg, ip after 4 hrs by minimal clonic seizure test; format: functional; conditions: route intraperitoneal
Method in brief: (§1)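 Male CF-1 mice, groups of four, dosed ip in 0.5% methylcellulose/water suspension, then challenged by 6-Hz corneal stimulation at 32 mA (0.2 ms pulses, 3 s, constant current) at 0.25, 0.5, 1, 2 or 4 h; count of mice out of four protected from stunned posture/clonic seizure.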

Mus musculus [8] = test: Anticonvulsant activity in albino CF1 mouse assessed as assessed as protection against 6 Hz psychomotor seizure at 50 mg/kg, ip after 2 hrs by minimal clonic seizure test; format: functional; conditions: route intraperitoneal; method in brief: as §1
Mus musculus [9] = test: Anticonvulsant activity in albino CF1 mouse assessed as assessed as protection against 6 Hz psychomotor seizure at 50 mg/kg, ip after 1 hr by minimal clonic seizure test; format: functional; conditions: route intraperitoneal; method in brief: as §1
Mus musculus [10] = test: Anticonvulsant activity in albino CF1 mouse assessed as assessed as protection against 6 Hz psychomotor seizure at 50 mg/kg, ip after 0.5 hr by minimal clonic seizure test; format: functional; conditions: route intraperitoneal; method in brief: as §1
Mus musculus [11] = test: Anticonvulsant activity in albino CF1 mouse assessed as assessed as protection against 6 Hz psychomotor seizure at 50 mg/kg, ip after 0.25 hr by minimal clonic seizure test; format: functional; conditions: route intraperitoneal; method in brief: as §1
Mus musculus [12] = test: Anticonvulsant activity in albino CF1 mouse assessed as assessed as protection against 6 Hz psychomotor seizure at 100 mg/kg, ip after 4 hrs by minimal clonic seizure test; format: functional; conditions: route intraperitoneal; method in brief: as §1
Mus musculus [13] = test: Anticonvulsant activity in albino CF1 mouse assessed as assessed as protection against 6 Hz psychomotor seizure at 100 mg/kg, ip after 2 hrs by minimal clonic seizure test; format: functional; conditions: route intraperitoneal; method in brief: as §1
Mus musculus [14] = test: Anticonvulsant activity in albino CF1 mouse assessed as assessed as protection against 6 Hz psychomotor seizure at 100 mg/kg, ip after 1 hr by minimal clonic seizure test; format: functional; conditions: route intraperitoneal; method in brief: as §1
Mus musculus [15] = test: Anticonvulsant activity in albino CF1 mouse assessed as assessed as protection against 6 Hz psychomotor seizure at 100 mg/kg, ip after 0.25 hr by minimal clonic seizure test; format: functional; conditions: route intraperitoneal; method in brief: as §1
Rattus norvegicus [16] = test: Anticonvulsant activity in albino Sprague-Dawley rat assessed as protection against maximal electroshock-induced seizures at 30 mg/kg, po measured after 4 hrs; format: functional
Method in brief: (§2)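 Male Sprague-Dawley rats, four per group, dosed p.o. at 30 mg/kg in 0.5% methylcellulose/water suspension; MES test at 0.25, 0.5, 1, 2 and 4 h, motor impairment examined in parallel; number of rats out of four protected.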

Rattus norvegicus [17] = test: Anticonvulsant activity in albino Sprague-Dawley rat assessed as protection against maximal electroshock-induced seizures at 30 mg/kg, po measured after 2 hrs; format: functional; method in brief: as §2
Rattus norvegicus [18] = test: Anticonvulsant activity in albino Sprague-Dawley rat assessed as protection against maximal electroshock-induced seizures at 30 mg/kg, po measured after 1 hr; format: functional; method in brief: as §2
Rattus norvegicus [19] = test: Anticonvulsant activity in albino Sprague-Dawley rat assessed as protection against maximal electroshock-induced seizures at 30 mg/kg, po measured after 0.5 hr; format: functional; method in brief: as §2
Rattus norvegicus [20] = test: Anticonvulsant activity in albino Sprague-Dawley rat assessed as protection against maximal electroshock-induced seizures at 30 mg/kg, po measured after 0.25 hr; format: functional; method in brief: as §2
Mus musculus [21] = test: Neurotoxicity in ip dosed albino CF1 mouse assessed as minimum motor impairment in half or more animals measured after 4 hrs by rotorod test; format: toxicity, organism-based; conditions: in vivo
Method in brief: (§3)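 Male CF-1 mice given ip suspension in 0.5% methylcellulose/water at 30, 100 and 300 mg/kg; MES, scPTZ (pentylenetetrazole 85 mg/kg sc, CD97 dose for clonic seizures ≥5 s) and rotarod (inability to hold balance 1 min in each of three trials) assessed at 0.5 and 4 h; value is minimum dose active in half or more animals.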

Mus musculus [22] = test: Anticonvulsant activity in ip dosed albino CF1 mouse assessed as protection against subcutaneous pentylenetetrazole-induced convulsion in half or more animals measured after 4 hrs; format: functional; conditions: albino CF1, 4 h, read-out: MED; method in brief: as §3
Mus musculus [23] = test: Anticonvulsant activity in ip dosed albino CF1 mouse assessed as protection against subcutaneous pentylenetetrazole-induced convulsion in half or more animals measured after 0.5 hr; format: functional; conditions: albino CF1, 0.5 h, read-out: MED; method in brief: as §3
Mus musculus [24] = test: Toxicity in albino CF1 mouse assessed as sedation at 100 mg/kg, ip measured after 4 hrs by rotorod test; format: organism-based; parameters: dose 100 mg/kg, route intraperitoneal; conditions: in vivo
Mus musculus [25] = test: Anticonvulsant activity in ip dosed albino CF1 mouse assessed as protection against maximal electroshock-induced seizures in half or more animals measured after 0.5 hr; format: functional; conditions: read-out: MED; method in brief: as §3
Mus musculus [26] = test: Anticonvulsant activity in ip dosed albino CF1 mouse assessed as protection against maximal electroshock-induced seizures in half or more animals measured after 4 hrs; format: functional; conditions: read-out: MED; method in brief: as §3
Mus musculus [27] = test: Anticonvulsant activity in albino CF1 mouse assessed as assessed as protection against 6 Hz psychomotor seizure at 100 mg/kg, ip after 0.5 hr by minimal clonic seizure test; format: functional; conditions: route intraperitoneal; method in brief: as §1

**Q.** Which results are given for `O=C1CC(c2ccccc2Cl)C(=O)N1CN1CCOCC1` (racemic)?
**A.** Activity (Rattus norvegicus [1]): inactive; Time (Mus musculus [2]): 0.25 h; ED50 (Mus musculus [3]): 55.6 mg/kg; ED50 (Mus musculus [4]): 31.1 mg/kg; Time (Mus musculus [5]): 0.5 h; Time (Mus musculus [6]): 0.25 h; Activity (Mus musculus [7]): 0%; Activity (Mus musculus [8]): 75%; Activity (Mus musculus [9]): 75%; Activity (Mus musculus [10]): 75%; Activity (Mus musculus [11]): 100%; Activity (Mus musculus [12]): 100%; Activity (Mus musculus [13]): 100%; Activity (Mus musculus [14]): 100%; Activity (Mus musculus [15]): 100%; Activity (Rattus norvegicus [16]): inactive; Activity (Rattus norvegicus [17]): inactive; Activity (Rattus norvegicus [18]): 25%; Activity (Rattus norvegicus [19]): 25%; Activity (Rattus norvegicus [20]): inactive; MED (Mus musculus [21]): 300 mg/kg; minimal effective dose (Mus musculus [22]): 300 mg/kg; minimal effective dose (Mus musculus [23]): 100 mg/kg; MED (Mus musculus [24]): 300 mg/kg; minimal effective dose (Mus musculus [25]): 100 mg/kg; minimal effective dose (Mus musculus [26]): 100 mg/kg; Activity (Mus musculus [27]): 100%
